Measured values as given in ChEMBL document CHEMBL1122109, “Monophenolic octahydrobenzo[f]quinolines: central dopamine- and serotonin-receptor stimulating activity” (1982).
Calls of active or inactive are those of the source. No cut-off for these calls is given here.

How the values were obtained:
[1] = species: Rattus norvegicus; assay: ED50 value was measured as dose required to produce a half-maximal reduction of Serotonin (5-HTP) accumulation in limbic area of reserpinized rat brain; I is Inactive, no significant effect at doses approximately 40 times the ED50 for Dopa accumulation; format: functional, organism-based
[2] = species: Rattus norvegicus; assay: ED50 value was measured as dose required to produce a half-maximal reduction of Dopa accumulation in limbic area of reserpinized rat brain.; format: functional
[3] = species: Rattus norvegicus; assay: ED50 value was measured as dose required to produce a half-maximal reduction of Dopa accumulation in the striatum of reserpinized rat brain.; format: functional
[4] = species: Rattus norvegicus; assay: Percent reduction of hemispheres in cortex was measured in the brain of reserpinized rats; I is Inactive, no significant effect at doses approximately 40 times the ED50 for Dopa accumulation; format: functional, organism-based
[5] = species: Rattus norvegicus; assay: ED50 value was measured as dose required to produce a half-maximal reduction of Serotonin (5-HTP) accumulation in striatum of reserpinized rat brain; I is Inactive, no significant effect at doses approximately 40 times the ED50 for Dopa accumulation; format: functional, organism-based
[6] = species: Rattus norvegicus; assay: Motor activity was measured in the reserpinized rats as counts/60 min.; format: functional
Outline: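 Male Sprague-Dawley rats (200-300 g) received reserpine 10 mg/kg ip 6 h before testing and DL-α-methyl-p-tyrosine methyl ester HCl 250 mg/kg ip 1 h before. Test drug was given sc in the neck: trans derivatives at 1 mg/kg (3100 nmol/kg), cis at 10 mg/kg (31000 nmol/kg), n = 4. Rats were placed singly in motility meters immediately and activity recorded for 60 min; means ± SEM.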

[7] = species: Rattus norvegicus; assay: Percent reduction of hemispheres in cortex was measured in the brain of reserpinized rats.*: No significant effect at doses approximately 40 times the ED50; I is Inactive, no significant effect at doses approximately 40 times the ED50 for Dopa ac cumulation; format: functional, organism-based
[8] = species: Rattus norvegicus; assay: ED50 value was measured as dose required to produce a half-maximal reduction of Serotonin (5-HTP) accumulation in limbic area of reserpinized rat brain; I is Inactive, no significant effect at doses approximately 10 times the ED50 for Dopa accumulation; format: functional, organism-based
[9] = species: Rattus norvegicus; assay: Percent reduction of hemispheres in cortex was measured in the brain of reserpinized rats; I is Inactive, no significant effect at doses approximately 10 times the ED50 for Dopa accumulation; format: functional, organism-based
[10] = test system: Rattus norvegicus; assay: ED50 value was measured as dose required to produce a half-maximal reduction of Serotonin (5-HTP) accumulation in striatum of reserpinized rat brain; I is Inactive at 2800 nmol/kg; format: functional, organism-based
[11] = test system: Rattus norvegicus; assay: ED50 value was measured as dose required to produce a half-maximal reduction of Serotonin (5-HTP) accumulation in limbic area of reserpinized rat brain; I is Inactive at 2800 nmol/kg; format: functional, organism-based
[12] = test system: Rattus norvegicus; assay: ED50 value was measured as dose required to produce a half-maximal reduction of Dopa accumulation in the striatum of reserpinized rat brain; I is Inactive at 2800 nmol/kg; format: functional, organism-based
[13] = test system: Rattus norvegicus; assay: ED50 value was measured as dose required to produce a half-maximal reduction of Dopa accumulation in limbic area of reserpinized rat brain; I is Inactive at 2800 nmol/kg; format: functional, organism-based
[14] = test system: Rattus norvegicus; assay: Percent reduction of hemispheres in cortex was measured in the brain of reserpinized rats; I is Inactive at 2800 nmol/kg; format: functional, organism-based
[15] = species: Rattus norvegicus; assay: ED50 value was measured as dose required to produce a half-maximal reduction of Serotonin (5-HTP) accumulation in striatum of reserpinized rat brain; I is Inactive, no significant effect at doses approximately 10 times the ED50 for Dopa accumulation; format: functional, organism-based
[16] = test system: Rattus norvegicus; assay: Percent reduction of hemispheres in cortex was measured in the brain of reserpinized rats.*: No significant effect at doses approximately 40 times the ED50; IA is Inactive at 45000 nmol/kg; format: functional, organism-based
[17] = test system: Rattus norvegicus; assay: ED50 value was measured as dose required to produce a half-maximal reduction of Dopa accumulation in the striatum of reserpinized rat brain; Maximal reduction of Dopa could not be obtained. 60% reduction from control level at 12500 nmol/Kg; format: functional, organism-based
[18] = test system: Rattus norvegicus; assay: ED50 value was measured as dose required to produce a half-maximal reduction of Serotonin (5-HTP) accumulation in limbic area of reserpinized rat brain; I is Inactive at 45000 nmol/kg; format: functional, organism-based
[19] = test system: Rattus norvegicus; assay: ED50 value was measured as dose required to produce a half-maximal reduction of Dopa accumulation in limbic area of reserpinized rat brain; Maximal reduction of Dopa could not be obtained. 40% reduction from control level at 12500 nmol/Kg; format: functional, organism-based
[20] = test system: Rattus norvegicus; assay: ED50 value was measured as dose required to produce a half-maximal reduction of Serotonin (5-HTP) accumulation in striatum of reserpinized rat brain; I is Inactive at 45000 nmol/kg; format: functional, organism-based
[21] = test system: Rattus norvegicus; assay: ED50 value was measured as dose required to produce a half-maximal reduction of Serotonin (5-HTP) accumulation in striatum of reserpinized rat brain; I is Inactive at 11300 nmol/Kg; format: functional, organism-based
[22] = test system: Rattus norvegicus; assay: ED50 value was measured as dose required to produce a half-maximal reduction of Serotonin (5-HTP) accumulation in limbic area of reserpinized rat brain; I is Inactive at 11300 nmol/Kg; format: functional, organism-based
[23] = test system: Rattus norvegicus; assay: Percent reduction of hemispheres in cortex was measured in the brain of reserpinized rats; I is Inactive at 11300 nmol/Kg; format: functional, organism-based
[24] = species: Rattus norvegicus; assay: Percent reduction of hemispheres in cortex was measured in the brain of reserpinized rats.*: No significant effect at doses approximately 40 times the ED50; format: functional
[25] = species: Rattus norvegicus; assay: ED50 value was measured as dose required to produce a half-maximal reduction of Serotonin (5-HTP) accumulation in limbic area of reserpinized rat brain; format: functional
[26] = species: Rattus norvegicus; assay: ED50 value was measured as dose required to produce a half-maximal reduction of Serotonin (5-HTP) accumulation in striatum of reserpinized rat brain; format: functional
[27] = species: Rattus norvegicus; assay: ED50 value was measured as dose required to produce a half-maximal reduction of Dopa accumulation in limbic area of reserpinized rat brain; I is Inactive, no significant effect at doses approximately 10 times the ED50 for Dopa accumulation; format: functional, organism-based
[28] = species: Rattus norvegicus; assay: ED50 value was measured as dose required to produce a half-maximal reduction of Dopa accumulation in the striatum of reserpinized rat brain; I is Inactive, no significant effect at doses approximately 10 times the ED50 for Dopa accumulation; format: functional, organism-based
[29] = test system: Rattus norvegicus; assay: ED50 value was measured as dose required to produce a half-maximal reduction of Dopa accumulation in the striatum of reserpinized rat brain; I is Inactive at 500 nmol/kg; format: functional, organism-based
[30] = test system: Rattus norvegicus; assay: ED50 value was measured as dose required to produce a half-maximal reduction of Dopa accumulation in limbic area of reserpinized rat brain; I is Inactive at 500 nmol/kg; format: functional, organism-based
[31] = species: Rattus norvegicus; assay: ED50 for 5-HTP in cortex hemispheres was measured in the brain of reserpinized rats.
[32] = species: Rattus norvegicus; assay: ED50 value was measured as dose required to produce a half-maximal reduction of Dopa accumulation in limbic area of reserpinized rat brain; I is Inactive, no significant effect at doses approximately 40 times the ED50 for Dopa accumulation; format: functional, organism-based
[33] = species: Rattus norvegicus; assay: ED50 value was measured as dose required to produce a half-maximal reduction of Dopa accumulation in the striatum of reserpinized rat brain; I is Inactive, no significant effect at doses approximately 40 times the ED50 for Dopa accumulation; format: functional, organism-based
[34] = Rattus norvegicus, Brain, read-out: ED50
[35] = Rattus norvegicus, Striatum, read-out: ED50

Structure (SMILES) | ED50 [1] | ED50 [2, 34] | ED50 [3, 35] | Hemispheres reduction [4] | ED50 [5] | Motor activity [6] | further results
CCCN1CCCC(c2cccc(O)c2)C1 (configuration not stated) | inactive | 3.6 µmol/kg | 3.6 µmol/kg | inactive | inactive |  | 
CCCN(CCC)C1CCc2ccc(O)cc2C1 (configuration not stated) | inactive | 0.027 µmol/kg | 0.03 µmol/kg | inactive | inactive |  | 
CCCN(CCC)[C@@H]1CCc2ccc(O)cc2C1 |  | 0.18 µmol/kg | 0.17 µmol/kg |  |  |  | 
CCCCN1CCCC2c3cccc(O)c3CCC21 (configuration not stated) | inactive | 0.08 µmol/kg | 0.07 µmol/kg |  | inactive | 418 | Hemispheres reduction [7]: inactive
CCCN1CCCC2c3ccc(O)cc3CCC21 (configuration not stated) |  | 0.54 µmol/kg | 0.53 µmol/kg |  |  | 179 | ED50 [8]: inactive; Hemispheres reduction [9]: inactive; ED50 [10]: inactive; ED50 [11]: inactive; ED50 [12]: inactive; ED50 [13]: inactive; Hemispheres reduction [14]: inactive; ED50 [15]: inactive
CCCN1CCCC2c3cccc(O)c3CCC21 (stereo in doubt; 6) [listing 1 of 2 here] |  |  |  |  |  | 17 | 
CCCN1CCCC2c3cccc(O)c3CCC21 (stereo in doubt; 6) [listing 2 of 2 here] |  |  |  |  |  |  | Hemispheres reduction [16]: inactive; ED50 [17]: Weak activity; ED50 [18]: inactive; ED50 [19]: Weak activity; ED50 [20]: inactive
CCCN1CCCC2c3cccc(O)c3CCC21 (stereo in doubt; 7) [listing 1 of 2 here] |  | 0.13 µmol/kg | 0.13 µmol/kg |  |  | 327 | 
CCCN1CCCC2c3cccc(O)c3CCC21 (stereo in doubt; 7) [listing 2 of 2 here] | inactive |  |  | inactive | inactive |  | 
CCCN1CCCC2c3cc(O)ccc3CCC21 (stereo in doubt; 8) [listing 1 of 2 here] |  |  |  |  |  |  | ED50 [2]: 2000 nM/kg; ED50 [3]: 3400 nM/kg
CCCN1CCCC2c3cc(O)ccc3CCC21 (stereo in doubt; 8) [listing 2 of 2 here] |  |  |  |  |  |  | ED50 [21]: inactive; ED50 [22]: inactive; Hemispheres reduction [23]: inactive
CCCN1CCCC2c3cc(O)ccc3CCC21 (stereo in doubt; 9) [listing 1 of 2 here] |  |  |  |  |  | 365 | ED50 [2]: 8 nM/kg; ED50 [3]: 12 nM/kg
CCCN1CCCC2c3cc(O)ccc3CCC21 (stereo in doubt; 9) [listing 2 of 2 here] | inactive |  |  | inactive | inactive |  | 
CCCN1CCCC2c3c(O)cccc3CCC21 (stereo in doubt; 17) [listing 1 of 2 here] |  |  |  |  |  |  | Hemispheres reduction [24]: 4500; ED50 [25]: 3400 nM/kg; ED50 [26]: 3400 nM/kg
CCCN1CCCC2c3c(O)cccc3CCC21 (stereo in doubt; 17) [listing 2 of 2 here] |  |  |  |  |  |  | ED50 [27]: inactive; ED50 [28]: inactive
CCCN1CCCC2c3c(O)cccc3CCC21 (stereo in doubt; 18) [listing 1 of 2 here] |  |  |  |  |  |  | Hemispheres reduction [24]: 160; ED50 [25]: 230 nM/kg; ED50 [26]: 180 nM/kg
CCCN1CCCC2c3c(O)cccc3CCC21 (stereo in doubt; 18) [listing 2 of 2 here] |  |  |  |  |  |  | ED50 [29]: inactive; ED50 [30]: inactive
CCCN(CCC)C1CCc2c(O)cccc2C1 (configuration not stated) [5-OH-DPAT] | inactive | 0.011 µmol/kg | 0.009 µmol/kg | inactive | inactive | 688 | 
CCCN(CCC)C1CCc2cccc(O)c2C1 (configuration not stated) [8-OH-DPAT] |  |  |  |  |  |  | ED50 [31]: 68 nmol/kg; ED50 [32]: inactive; ED50 [33]: inactive; ED50 [25, 34]: 0.048 µmol/kg; ED50 [26, 35]: 0.045 µmol/kg
CN1CCc2cccc3c2[C@H]1Cc1ccc(O)c(O)c1-3 [APOMORPHINE] |  | 0.19 µmol/kg | 0.22 µmol/kg | inactive |  | 624 | 
